We go through five compounds from ChEMBL document CHEMBL2163238, “Design, synthesis, and biological evaluation of N-alkylated deoxynojirimycin (DNJ) derivatives for the treatment of dengue virus infection” (J Med Chem, 2012).

In brackets after ≈: the same amount, converted by molar mass. Activity calls are given as the source filed them. No cut-off for these calls is given here.

For series [1], the target named is T1, CYP3A4 (Homo sapiens, UniProt P08684). As to the kind of experiment: (§1) Inhibition of human CYP3A4 using testosterone as substrate at 10 uM. The series is classed as ADME. Conditions: probe testosterone. The gist of the method: (§2)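 Inhibition of CYP isoforms with compound at 10 μM, reported as % inhibition. CYP3A4 run with midazolam or testosterone as substrate.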
T1 sequence (P08684 whole entry, canonical isoform): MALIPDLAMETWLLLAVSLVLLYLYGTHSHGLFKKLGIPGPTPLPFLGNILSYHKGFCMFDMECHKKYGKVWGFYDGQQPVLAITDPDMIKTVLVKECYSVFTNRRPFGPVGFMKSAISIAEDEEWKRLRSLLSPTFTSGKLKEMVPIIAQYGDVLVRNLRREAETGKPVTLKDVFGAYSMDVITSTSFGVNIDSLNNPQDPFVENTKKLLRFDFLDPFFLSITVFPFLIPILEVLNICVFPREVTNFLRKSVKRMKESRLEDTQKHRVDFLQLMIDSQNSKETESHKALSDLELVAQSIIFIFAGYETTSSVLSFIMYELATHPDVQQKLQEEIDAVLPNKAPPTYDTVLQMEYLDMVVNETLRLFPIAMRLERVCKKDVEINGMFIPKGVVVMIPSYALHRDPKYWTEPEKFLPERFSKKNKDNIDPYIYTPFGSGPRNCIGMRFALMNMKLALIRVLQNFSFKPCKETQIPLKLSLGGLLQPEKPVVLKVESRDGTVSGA

The subject of the next series is dengue virus type 2. Nature of the series: Antiviral activity against 0.01 MOI DENV-2 NGC infected in BHK cells assessed as reduction in viral titer after 48 hrs. Type of series: functional, organism-based. The gist of the method:
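BHK cells infected with DENV-2 New Guinea C at MOI 0.01 for 1 h. Inoculum removed, then compounds at 0.1–100 μM for 48 h at 37 °C. Supernatants titrated on Vero monolayers as 10-fold dilutions under 0.5% methylcellulose for 3–5 days. Foci detected by 4G2 immunostaining or crystal violet plaques. EC50 from dose–response curves, mean of 3 independent experiments.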

Series [2] in a line: Metabolic stability in rat liver microsomes at 60 mins. The series is classed as ADME, Microsome. Conditions: read-out: Stability.
Series [3] in a line: Cytotoxicity against BHK cells assessed as cell viability by MTT assay. Type of series: cell-based, Mesocricetus auratus. Conditions: hamster.
Series [4] in a line: Plasma protein binding in human plasma. Type of series: ADME, cell-free. Conditions: read-out: PPB (converted). The gist of the method:
(§3)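 Binding of compound to human, rat or mouse plasma protein, reported as % bound.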

A short description of series [5]: Aqueous solubility in PBS at pH 7.4. The series is classed as physicochemical. The settings on record: buffer.
The nature of series [6]: Cytotoxicity against human Huh7.5 cells assessed as cell viability by DRAQ5 and Sapphire 700 staining. Conditions: huh-7.
Series [7] can be described thus: Plasma protein binding in mouse plasma. Type of series: ADME, cell-free. The settings on record: read-out: PPB (converted). The gist of the method:
as §3

The next series has as its target CYP2C9 (Homo sapiens, UniProt P11712). As to the kind of experiment: Inhibition of human CYP2C9 at 10 uM. The series is classed as ADME. The procedure, abridged:
(§4)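 Inhibition of CYP isoforms by compounds tested at 10 μM, given as percent inhibition; contract in vitro ADME panel.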

A further series addresses CYP2C19 (Homo sapiens, UniProt P33261). Nature of the series: Inhibition of human CYP2C19 at 10 uM. Type of series: ADME. The gist of the method: as §2
In another series the test system is MDBK. Nature of the series: Competitive inhibition of endoplasmic reticulum-resident alpha-glucosidase in MDBK cells infected with 1 MOI BVDV assessed as decrease in viral E2 protein mobility at 0.8 to 100 uM after 24 hrs by Western blotting. Type of series: cell-based. Conditions: Bos taurus. The gist of the method: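 MDBK cells infected with BVDV at MOI 1 for 1 h, then compounds at 0.8, 4.0, 20 and 100 μM. Cells lysed in Laemmli buffer, run on 12% polyacrylamide gel and transferred to nitrocellulose. BVDV E2 mobility probed with monoclonal WB166 and β-actin detected in parallel. IR-dye secondary antibody, Odyssey imaging.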

A short description of series [8]: Metabolic stability in mouse liver microsomes at 60 mins. The series is classed as ADME, Microsome. The settings on record: read-out: Stability.
A short description of series [9]: Plasma protein binding in rat plasma. The series is classed as ADME, cell-free. Conditions: read-out: PPB (converted). The gist of the method:
as §3

The target of a further series is CYP2D6 (Homo sapiens, UniProt P10635). As to the kind of experiment: Inhibition of human CYP2D6 at 10 uM. Type of series: ADME. The procedure, abridged:
as §4

The nature of series [10]: Aqueous solubility in PBS at pH 4. The settings on record: buffer. The series is classed as physicochemical.
Series [11] concerns the target T1, CYP3A4. As to the kind of experiment: Inhibition of human CYP3A4 using midazolam as substrate at 10 uM. Type of series: ADME. The settings on record: probe midazolam. The procedure, abridged: as §2
For the next series, the system named is Dengue virus. Nature of the series: Antiviral activity against 0.01 MOI DENV infected in human Huh7.5 cells assessed as reduction in viral […] protein level at 0.1 to 100 uM after 2 days by Western blotting. Type of series: functional, organism-based. The settings on record: Huh-7.
In another series the target is T2, CYP1A2 (Homo sapiens, UniProt P05177).
T2 sequence (P05177 whole entry): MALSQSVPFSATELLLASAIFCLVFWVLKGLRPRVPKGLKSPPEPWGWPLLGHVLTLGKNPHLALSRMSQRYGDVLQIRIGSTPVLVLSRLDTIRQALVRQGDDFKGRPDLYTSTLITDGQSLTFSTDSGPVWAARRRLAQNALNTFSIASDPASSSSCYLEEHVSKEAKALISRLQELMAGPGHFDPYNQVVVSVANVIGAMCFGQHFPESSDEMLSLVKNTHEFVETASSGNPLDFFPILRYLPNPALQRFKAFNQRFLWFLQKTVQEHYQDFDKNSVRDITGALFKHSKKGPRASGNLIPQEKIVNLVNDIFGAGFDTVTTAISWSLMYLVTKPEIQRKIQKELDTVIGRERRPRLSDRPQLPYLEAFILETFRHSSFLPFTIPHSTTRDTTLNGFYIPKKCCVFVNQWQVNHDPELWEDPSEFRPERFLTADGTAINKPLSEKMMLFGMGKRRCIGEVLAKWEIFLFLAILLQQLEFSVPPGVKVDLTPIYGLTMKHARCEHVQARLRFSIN
As to the kind of experiment: Inhibition of human CYP1A2 at 10 uM. The series is classed as ADME. The procedure, abridged: as §2

Series [12] can be described thus: Cytotoxicity against MDBK cells assessed as cell viability by MTT assay. Type of series: cell-based, Bos taurus. Conditions: cattle.
Series [13] is described as follows: Antiviral activity against 1 MOI BVDV NADL infected in MDBK cells assessed as reduction in viral titer after 22 hrs. Type of series: functional, cell-based, Bovine viral diarrhea virus 1-NADL. The settings on record: Bovine viral diarrhea virus isolates and strains, MDBK, 22 h. The procedure, abridged: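 MDBK cells (2×10^5) infected 24 h after seeding with BVDV NADL at MOI 1, with 1 h adsorption at 37 °C. Washed, then compounds at 0.1–100 μM. Media harvested 22 h post-infection and plaque-titrated on MDBK under 1% methylcellulose for 3 days. Plaques counted directly or after neutral red staining. EC50 from dose–response curves, mean of 3 independent experiments.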

Series [14] can be described thus: Metabolic stability in human liver microsomes at 60 mins. The series is classed as ADME, Microsome. Conditions: read-out: Stability.
A short description of series [15]: Selectivity index, ratio of CC50 for BHK cells to EC50 for DENV-2 NGC infected in BHK cells. The gist of the method: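 BHK cells infected with DENV-2 New Guinea C at MOI 0.01 for 1 h, then compounds at 0.1–100 μM for 48 h at 37 °C. Supernatant titrated on Vero cells under 0.5% methylcellulose, 3–5 days; foci by 4G2 immunostaining or crystal violet plaques. EC50 from yield curves; MTT CC50 in uninfected BHK; SI = CC50/EC50.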

Series [16] is described as follows: Selectivity index, ratio of CC50 for MDBK cells to EC50 for BVDV NADL infected in MDBK cells. The gist of the method:
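MDBK cells infected with BVDV NADL at MOI 1, 1 h at 37 °C, washed, then compounds at 0.1–100 μM. Media harvested at 22 h, plaque-titrated on MDBK under 1% methylcellulose for 3 days, neutral red or direct count. EC50 from yield curves; MTT CC50 in uninfected MDBK; SI = CC50/EC50.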

The nature of series [17]: Oral bioavailability in Sprague-Dawley rat at 25 mg/kg. Type of series: ADME, organism-based. Conditions: in vivo.
For the next series, the target named is Cytochrome P450 3A4 (Homo sapiens, UniProt P08684). The series is described as §1. Type of series: ADME. The settings on record: 10 µM. The procedure, abridged:
as §2

Chain of CYP2C19 (P33261 whole entry): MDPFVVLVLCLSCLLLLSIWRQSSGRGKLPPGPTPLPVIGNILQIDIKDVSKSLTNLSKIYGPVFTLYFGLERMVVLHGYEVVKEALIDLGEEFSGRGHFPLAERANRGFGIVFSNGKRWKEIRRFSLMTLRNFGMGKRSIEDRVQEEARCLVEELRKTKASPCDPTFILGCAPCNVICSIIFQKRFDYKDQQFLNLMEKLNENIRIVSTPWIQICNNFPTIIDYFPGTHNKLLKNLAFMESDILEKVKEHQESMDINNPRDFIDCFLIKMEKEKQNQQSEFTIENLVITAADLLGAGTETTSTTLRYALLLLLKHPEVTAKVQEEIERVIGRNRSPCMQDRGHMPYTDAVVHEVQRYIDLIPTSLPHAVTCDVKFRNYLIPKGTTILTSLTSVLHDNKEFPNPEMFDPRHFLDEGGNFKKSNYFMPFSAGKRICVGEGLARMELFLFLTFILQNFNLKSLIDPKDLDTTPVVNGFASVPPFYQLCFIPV
Chain of CYP2C9 (P11712 whole entry, canonical isoform): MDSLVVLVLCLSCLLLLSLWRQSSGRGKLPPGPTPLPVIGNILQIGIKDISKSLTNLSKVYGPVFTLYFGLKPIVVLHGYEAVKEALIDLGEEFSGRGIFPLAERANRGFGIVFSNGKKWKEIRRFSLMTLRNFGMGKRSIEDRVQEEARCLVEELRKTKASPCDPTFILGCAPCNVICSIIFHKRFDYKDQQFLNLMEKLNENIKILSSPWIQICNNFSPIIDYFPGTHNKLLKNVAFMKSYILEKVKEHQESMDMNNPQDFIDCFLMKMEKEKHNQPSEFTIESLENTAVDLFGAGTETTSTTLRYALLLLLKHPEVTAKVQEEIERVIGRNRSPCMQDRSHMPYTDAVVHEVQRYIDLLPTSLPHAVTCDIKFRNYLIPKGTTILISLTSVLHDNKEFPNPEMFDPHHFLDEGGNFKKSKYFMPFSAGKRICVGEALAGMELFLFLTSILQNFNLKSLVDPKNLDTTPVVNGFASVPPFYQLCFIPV
Chain of CYP2D6 (P10635 whole entry): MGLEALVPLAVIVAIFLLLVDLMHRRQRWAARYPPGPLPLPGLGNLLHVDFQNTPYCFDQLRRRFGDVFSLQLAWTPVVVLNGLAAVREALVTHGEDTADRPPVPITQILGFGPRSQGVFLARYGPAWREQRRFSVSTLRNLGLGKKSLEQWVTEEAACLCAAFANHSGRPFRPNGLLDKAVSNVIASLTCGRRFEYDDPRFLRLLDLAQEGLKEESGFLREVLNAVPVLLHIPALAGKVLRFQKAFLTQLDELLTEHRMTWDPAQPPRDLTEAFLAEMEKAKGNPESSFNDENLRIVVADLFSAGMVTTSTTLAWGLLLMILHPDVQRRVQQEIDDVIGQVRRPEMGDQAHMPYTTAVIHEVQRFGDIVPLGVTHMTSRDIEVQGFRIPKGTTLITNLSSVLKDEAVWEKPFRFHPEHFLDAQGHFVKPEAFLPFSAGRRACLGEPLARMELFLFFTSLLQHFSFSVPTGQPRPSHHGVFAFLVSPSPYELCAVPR
Chain of Cytochrome P450 3A4 (P08684 whole entry): as the sequence (P08684 whole entry, canonical isoform) above

For the compound `CCCOc1cccc(CCCN2C[C@H](O)[C@@H](O)[C@H](O)[C@H]2CO)c1`, the inhibition at 10 µM against CYP3A4 [1] is 0.7%; against CYP2C9, 10.5%; against CYP2C19, 2.8%; on CYP2D6, 11%; against CYP3A4 [11], 8.6%; at CYP1A2 it was 15.9%. For the same compound, the Activity entry with dengue virus type 2 is “Dose-dependent effect”; in series [6], “Non-toxic”. Also, the EC50 in the series on dengue virus type 2 turned out to be 300 nM; in series [13], 1200 nM. For the same compound, the remaining at 1 h in [2] is 97%; in series [8], 87%; in [14], 99%. Besides, the CC50 in series [3] and in series [12] was > 500000 nM throughout. Moreover, the fraction unbound in [4] was 0.32; in series [7], 0.4; in [9], 0.43. For the same compound, the solubility in [5] is 288 µM (≈ 97.8 µg/mL); in series [10], 281 µM (≈ 95.4 µg/mL). Moreover, the inhibition entry in the series on MDBK was “Active”. Also, the outcome in the series on Dengue virus was Active.
For `OC[C@@H]1[C@@H](O)[C@H](O)[C@@H](O)CN1CCCCCCOC1CCCCC1`, the results for the EC50 (in the series with dengue virus type 2; in series [13]) were 1600 nM and 400 nM, respectively. For the same compound, the half-maximal cytotoxic concentration (CC50) in series [3] was > 500000 nM; in series [12] it was 480000 nM. The inhibition result with MDBK is “Active”. For the same compound, the “Ratio CC50/EC50” value in series [15] is >312; in series [16], 1200.
On to `CCC(O)(CC)CCCCCCN1C[C@H](O)[C@@H](O)[C@H](O)[C@H]1CO`, for which the inhibition at 10 µM against CYP3A4 [1] worked out at 20.5%; against CYP2C9, 9.6%; on CYP2C19, 37%; against CYP2D6 it was 1.2%; against CYP3A4 [11] it was 21%; at CYP1A2, 7.9%. In addition, the Activity entry in the series on dengue virus type 2 was “Dose-dependent effect”; in series [6] it was “Non-toxic”. Besides, the EC50 in the series on dengue virus type 2 was found to be 6500 nM; in series [13] it was 6200 nM. Also, the results for the remaining at 1 h in [2], in series [8] and in [14] were 98%, 104% and 99%, respectively. In addition, the cytotoxic concentration (CC50) in series [3] and in series [12] was > 500000 nM each time. For the same compound, the fraction unbound in series [4] was 0.67; in series [7], 0.6; in series [9], 0.7. For the same compound, the bioavailability in series [17] stood at 56%. Besides, the solubility in [5] and in series [10] was 315 µM (≈ 105 µg/mL) in each case. Further, the inhibition entry in the series on MDBK was “Active”. Besides, in the series on Dengue virus, the result was Active.
For the compound `OC[C@@H]1[C@@H](O)[C@H](O)[C@@H](O)CN1CCCCCCOC1CCCCCC1`, the “inhibition (INH)” value at Cytochrome P450 3A4 is reported as 3.1%. Moreover, the values for the Activity result (with dengue virus type 2; in [6]) were “Dose-dependent effect” and “Non-toxic”, respectively. Also, the figures for the EC50 (in the series with dengue virus type 2; in series [13]) were 500 nM and 1400 nM, respectively. Also, the remaining at 1 h in series [2] worked out at 90%; in series [8] it was 92%; in series [14] it was 89%. The CC50 in series [3] and in [12] was > 500000 nM throughout. The fraction unbound in [4] was 0.29; in [7], 0.15; in [9], 0.35. The solubility in series [5] stood at 295 µM (≈ 106 µg/mL); in [10], 286 µM (≈ 103 µg/mL). The inhibition at 10 µM against CYP2C9 is 5%; on CYP2C19 it was -4.9%; at CYP2D6 it was 2.5%; at CYP3A4 [11], 21.2%; against CYP1A2 it was 9%. Besides, the result in the series on Dengue virus was Active.
On to `OC[C@@H]1[C@@H](O)[C@H](O)[C@@H](O)CN1CCCCCCOCc1ccccc1`, for which the “inhibition (INH)” value against Cytochrome P450 3A4 was 3.3%. Besides, the Activity result was “Dose-dependent effect” in the series on dengue virus type 2 and “Non-toxic” in [6]. Besides, the 50% effective concentration (EC50) with dengue virus type 2 turned out to be 400 nM; in series [13], 1500 nM. The remaining at 1 h was 91% in [2], 97% in series [8] and 104% in [14]. Besides, the cytotoxic concentration (CC50) in series [3] and in series [12] was > 500000 nM throughout. Also, the fraction unbound in series [4] is 0.48; in [7], 0.47; in series [9] it was 0.51. Moreover, the solubility was 288 µM (≈ 102 µg/mL) in series [5] and 282 µM (≈ 99.7 µg/mL) in [10]. Further, the inhibition at 10 µM against CYP2C9 was determined as 10.7%; against CYP2C19, 14.2%; on CYP2D6 it was 9.1%; against CYP3A4 [11], 6.6%; against CYP1A2, 17.3%. For the same compound, the outcome in the series with Dengue virus was Active.
